APP 5'UTR act: activators of APP 5'UTR luciferase reporter, primary screen, SH-SY5Y cells | SH-SY5Y APP 5'UTR luciferase reporter, luminescence; zero percent = DMSO vehicle wells | activation, % at 2 µM | hit rate 1% among 190,000;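 active = activation above a set limit, based on mean plus 3 SD of controls, cut at about 140% in these data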
STAT3 act: IL-6 driven STAT3 reporter potentiators, primary screen, U3A cells, luciferase, luminescence, MLSCN library; activation (% of control), % at 5.6 µM; AID 871, 2007; IL-6 STAT3-luciferase reporter; 100% = signal with IL-6 EC80 alone; hit rate 0.91% among 190,000;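 active = activation above the screen-wide mean of compound activation plus 3 SD, cut at about 130% in these data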
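Material: STAT3-luciferase reporter U3A cells; Probe or stimulus: IL-6 (33 ng/mL); Incubation: compound pre-incubation 1 h before IL-6, then 6 h stimulation at 37 °C; Technique: luminescence from STAT3-driven luciferase reporter; Evaluation: % activation versus median of IL-6-stimulated wells; Controls: IL-6-only high control.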
STAT1 blocker: STAT1 signaling inhibitors, primary screen, cell-based, HTS, luciferase reporter; hit rate 0.35% among 200,000; NIH 3T3 STAT1-luciferase reporter, IFN-gamma, luminescence; inhibition, % at 5.5 µM;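 active = inhibition above a set limit, the mean inhibition across all tested compounds plus 3 SD, cut at about 34% in these data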
STAT1 activator: STAT1 signaling activators, primary screen, cell-based, HTS, luciferase reporter; NIH 3T3 STAT1-luciferase reporter, IFN-gamma, luminescence; 100% = IFN-gamma alone, no compound; AID 932, 2007; hit rate 2.6% among 200,000; activation (% of control), % at 5.5 µM;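 active = activation above the screen-wide mean activation plus 3 SD, cut at about 130% in these data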
NF-kB neuron act: activators of NF-kB expression in neurons, primary screen, cell-based, HTS; hit rate 1.6% among 190,000; human neuronal cells, NF-kB reporter expression; active compounds read high; AID 1239, 2008; fold change at 12.5 µM; in the data active = fold change above about 3.3
STAT3 inh: IL-6 driven STAT3 reporter inhibitors, primary screen, U3A cells, luciferase, luminescence, MLSCN library; IL-6 STAT3-luciferase reporter; host cell line lacks STAT1; inhibition, % at 5.5 µM; hit rate 0.89% among 190,000; AID 862, 2007;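 active = inhibition above the mean inhibition across all screened compounds plus 3 SD, cut at about 44% in these data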
STAT1 activ conf: STAT1 signaling activators, confirmation, cell-based, HTS, luciferase reporter. NIH 3T3 STAT1-luciferase reporter, IFN-gamma potentiation, luminescence; 100% = IFN-gamma EC80 alone, no compound. activation (% of control), % at 5.7 µM. shares compounds with STAT1 activator. AID 1262, 2008. hit rate 97% among 1,200;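 active = activation above a set limit carried over from the earlier primary STAT1 screen, cut at about 140% in these data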
NFkB act STAT1ct: NF-kB reporter activators, TNF-alpha stimulated, counter-screen for STAT1 activator project, cell-based, HEK293T, luciferase luminescence; shares compounds with STAT1 activator; 100% = TNF-alpha with vehicle only; activation (% of control), % at 5.7 µM; hit rate 43% among 1,200;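 active = activation above the mean of solvent-only control wells plus 3 SD, set per campaign, cut at about 130% in these data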;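 note: TNF-alpha given at a submaximal dose yielding about 80% of full reporter signal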
STAT3 act 2: STAT3 reporter activation by STAT1 hits, confirmation, counter-screen for STAT1 activator project, U3A cells, luciferase, luminescence; shares compounds with STAT1 activator; hit rate 46% among 1,200; IL-6; cells lack STAT1; 100 = IL-6 alone, no compound effect; activation (% of control), % at 5.7 µM; AID 1316, 2008;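 active = activation above the solvent-only control well mean plus 3 SD, set per plate batch, cut at about 110% in these data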;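 note: higher means more STAT3 reporter activation so hits are non-selective activators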
Hits are given with their value; . = inactive; / = not tested or not shown. In the library only some 5.1% were active in any assay of this set; here they are far more common.

SMILES	APP 5'UTR act	STAT3 act	STAT1 blocker	STAT1 activator	NF-kB neuron act	STAT3 inh	STAT1 activ conf	NFkB act STAT1ct	STAT3 act 2
Cc1ccc(Cc2cnc(NC(=O)c3cccs3)s2)cc1	170	.	.	171	7.1	.	219	143	133
COc1ccc2c(c1)CC/C2=N\OC(=O)c1cccc(C)c1	.	.	.	165	5.9	.	183	137	.
O=S1(=O)N=C(N(Cc2cccs2)c2ccc(O)cc2)c2ccccc21	.	.	.	.	.	.	/	/	/
COC(=O)c1ccc(/C=N\N2CCN(Cc3ccc(C)cc3)CC2)cc1	.	.	.	.	.	.	/	/	/
COc1ccc(C(=O)Nc2ccc(NC(=O)c3cccs3)cc2)cc1Cl	.	.	.	.	.	.	/	/	/
CC(C)=CC(=O)Nc1ccc(Br)cc1	.	.	.	154	5.6	.	172	141	.
Cc1ccc2oc(-c3cccc(NC(=S)NC(=O)c4cccs4)c3)nc2c1	.	.	.	.	.	.	/	/	/
O=C(c1cccn(Cc2ccc(Cl)c(Cl)c2)c1=O)N1CCOCC1	.	.	.	.	.	.	/	/	/
COc1ccc(-c2nc(-c3ccc(Br)cc3)no2)c(OC)c1	.	.	.	155	6	.	233	.	112
N#C/C(=N/Nc1ccc([N+](=O)[O-])cc1)C(=N)N1CCCCC1	174	.	.	174	8.1	.	249	143	122
CN1C(=O)/C(=C/C=C2\SCCN2C)SC1=S	174	.	.	159	4.4	.	224	.	.
Cc1cc(C)nc(/N=C(\N)Nc2ccc(S(=O)(=O)Nc3nccc(C)n3)cc2)n1	.	.	.	.	.	.	/	/	/
O=C(Cc1cccs1)Nc1cccc(-c2nc3cc4ccccc4cc3[nH]2)c1	195	.	.	197	4.8	.	270	158	.
CCC(COC)NC(=O)CCc1nnc(Cc2cccc(C(F)(F)F)c2)o1 (stereo not given)	.	.	.	.	.	.	/	/	/
C#Cc1ccc(CN2CCN(Cc3ccsc3)C(CCO)C2)cc1 (stereo not given)	.	.	.	.	.	.	/	/	/
O=C(Nc1ccc(-c2nc3cccnc3s2)cc1)c1ccco1	216	.	.	152	3.9	.	227	.	.
CCC(=O)Nc1ccc2oc(-c3ccccc3Br)nc2c1	.	.	.	160	5.7	.	190	138	.
Cc1nn(-c2ccccc2)c(Cl)c1/C=N/Nc1nc2ccccc2[nH]1	.	.	.	216	.	.	291	.	.
CCOc1ccc(/C=N/N(C)c2ccccc2)cc1OC	.	.	.	163	4.9	.	187	142	.
c1ccc(NCCCNc2ccccc2)cc1	.	.	.	.	.	.	/	/	/
CC(C)CC(=O)Nc1ccc2nn(-c3ccccc3)nc2c1	179	.	.	177	6.3	.	224	149	.
Cc1ccc(-c2ccc(CCC(=O)O)n2C(C)C)cc1	.	.	.	151	.	.	.	.	.
O=C(Nc1ccc(-c2nnc(-c3ccccc3)o2)cc1)C(F)(F)F	.	.	.	.	.	.	/	/	/
Cc1ccc(C(=O)Oc2oc(-c3ccco3)nc2C=Nc2ccc(Cl)cc2)cc1	143	.	.	166	7.7	.	200	140	.
Nc1c(Cl)ncnc1N/N=C/c1ccc2ccccc2n1	.	.	.	162	.	.	161	.	138
SMILES	APP 5'UTR act	STAT3 act	STAT1 blocker	STAT1 activator	NF-kB neuron act	STAT3 inh	STAT1 activ conf	NFkB act STAT1ct	STAT3 act 2
N#C/C(=C/c1ccc(N2CCOCC2)o1)C(=O)Nc1ccccc1	162	.	.	160	4.4	.	195	.	.
Cc1ccc(/C=N/Nc2nc3ccccc3[nH]2)s1	135	.	.	157	3.8	.	190	149	121
CCCC(=O)Nc1nc(C)c(-c2csc(Nc3ccccc3C)n2)s1	.	.	.	.	.	.	/	/	/
O=C(Oc1ccc(Cl)c2ccccc12)N1CCCCC1	.	.	.	.	.	.	/	/	/
N#C/C(=N\Nc1ccc(Cl)cc1)C(=N)N1CCCCCC1	236	.	.	158	.	.	305	135	116
COc1ccccc1OCC(=O)Nc1ccc(-c2nnc(-c3ccco3)o2)cc1	.	.	.	.	.	.	/	/	/
O=C1OC2(CCCCC2)OC(=O)C1=CNc1ccc2c(c1)OCO2	.	.	.	.	.	.	/	/	/
CCN(CC)CC(=O)Nc1ccc(C)cc1Br	.	.	.	.	.	.	/	/	/
CC(=O)N1N=C(c2ccc(C)cc2)OC1c1ccc(Br)cc1 (stereo not given)	.	.	.	154	.	.	182	148	117
Cc1cccnc1NC1(C(F)(F)F)N=C(c2ccccc2)NC1=O (stereo not given)	.	.	.	.	.	.	/	/	/
C#CCOCCOCCOCCNc1nc(N2CCN(C(=O)C(Cc3cc4ccccc4[nH]3)n3cc(C(N)Cc4ccc(O)cc4)nn3)CC2)nc(N2CCN(C(=O)C(Cc3cc4ccccc4[nH]3)n3cc(C(N)Cc4ccc(O)cc4)nn3)CC2)n1 (stereo not given)	.	/	.	.	.	/	/	/	/
CCOC(=O)/C(C#N)=C/c1cn(CCC(=O)O)nc1-c1ccc(Cl)cc1	.	.	.	.	.	.	/	/	/
O=C(Nc1ccc2oc(-c3ccccc3Cl)nc2c1)c1ncn[nH]1	.	.	.	156	5.1	.	204	.	114
CCS(=O)(=O)N1N=C(c2cccc(NS(C)(=O)=O)c2)CC1c1ccc(C)cc1 (stereo not given)	.	.	.	.	.	.	/	/	/
NC(=O)C1CCN(C(=O)CCSc2ccc(Cl)cc2)CC1	.	.	.	.	.	.	/	/	/
CCSc1nc2ccccc2n1CC(=O)O	.	.	.	.	.	.	/	/	/
Fc1ccccc1CSc1nnc(-c2cccnc2)o1	.	.	.	161	3.5	.	147	.	.
COc1ccc(-c2c(C#N)c(C)nc3c2C(=O)c2ccccc2-3)cc1	.	.	.	.	.	.	/	/	/
CC(=O)c1cccc(NC(=S)NC(=O)c2ccc(Cl)cc2)c1	.	.	.	162	.	.	173	.	.
Cc1c(NC(=O)CN2C(=O)NC(CCc3ccccc3)C2=O)c(=O)n(-c2ccccc2)n1C (stereo not given)	.	.	.	.	.	.	/	/	/
Cc1cccc(-n2c(C)cc(/C=N/O)c2C)c1	.	.	.	.	.	.	/	/	/
